Results reported in ChEMBL document CHEMBL1157925, “Identification of a novel series of potent RON receptor tyrosine kinase inhibitors” (Bioorg Med Chem Lett, 2010).
Blank lines part the entries; values can stand above or below the molecule they belong to.

Columns and labels:
[1] = target: Macrophage-stimulating protein receptor (Homo sapiens, UniProt Q04912); experiment: Inhibition of TPR-tagged RON catalytic domain expressed in HEK293 cells; format: cell-based
[2] = target: T1, Hepatocyte growth factor receptor (Homo sapiens, UniProt P08581); experiment: Inhibition of c-Met
[3] = target: Vascular endothelial growth factor receptor 2 (Homo sapiens, UniProt P35968); experiment: Inhibition of VEGFR2
Summary of the method: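 GST-fused VEGFR-2/KDR catalytic domain from baculovirus-infected Sf9 cells, glutathione-agarose purified, 5 nM. Buffer: 60 mM Hepes pH 7.5, 3 mM MgCl2, 3 mM MnCl2, 1.2 mM β-mercaptoethanol, 0.1 mg/mL BSA, 3 µM vanadate. Mg-ATP at 2× Km. Enzyme, inhibitor and ATP were first combined for 4 min on ice. Reaction ran on immobilized poly(Glu4,Tyr) at 30 °C for 10 min and was stopped with EDTA. DELFIA Eu-anti-phosphotyrosine read-out. Seven concentrations in triplicate; IC50 from a 4-parameter fit.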

[4] = target: T1, Hepatocyte growth factor receptor; experiment: Inhibition of c-Met phosphorylation in human MKN45 cells; format: cell-based, MKN-45
HCT-116 = experiment: Antitumor activity against human HCT116 cells by MTT assay
[5] = target: Receptor-type tyrosine-protein kinase FLT3 (Homo sapiens) (UniProt P36888); experiment: Inhibition of FLT3; conditions: concentration not given here
Summary of the method: (§1)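 Outsourced kinase panel of 23 enzymes (Millipore KinaseProfiler); single test concentration of 0.1 µM; percent inhibition of kinase activity reported.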

[6] = target: ALK tyrosine kinase receptor (Homo sapiens) (UniProt Q9UM73); experiment: Inhibition of ALK; conditions: concentration not given here; summary of the method: as §1
[7] = target: Cytoplasmic tyrosine-protein kinase BMX (Homo sapiens) (UniProt P51813); experiment: Inhibition of BMX; conditions: concentration not given here; summary of the method: as §1
[8] = target: Serine/threonine-protein kinase Chk1 (Homo sapiens) (UniProt O14757); experiment: Inhibition of CHK1; conditions: concentration not given here; summary of the method: as §1
[9] = target: Mast/stem cell growth factor receptor Kit (Homo sapiens) (UniProt P10721); experiment: Inhibition of cKit; conditions: concentration not given here; summary of the method: as §1
[10] = target: RAF proto-oncogene serine/threonine-protein kinase (Homo sapiens) (UniProt P04049); experiment: Inhibition of c-Raf; conditions: concentration not given here; summary of the method: as §1
[11] = target: Ephrin type-B receptor 4 (Homo sapiens) (UniProt P54760); experiment: Inhibition of EphB4; conditions: concentration not given here; summary of the method: as §1
[12] = target: Focal adhesion kinase 1 (Homo sapiens) (UniProt Q05397); experiment: Inhibition of FAK; conditions: concentration not given here; summary of the method: as §1
[13] = target: Glycogen synthase kinase-3 beta (Homo sapiens) (UniProt P49841); experiment: Inhibition of GSK3-beta; conditions: concentration not given here; summary of the method: as §1
[14] = target: Serine/threonine-protein kinase haspin (Homo sapiens) (UniProt Q8TF76); experiment: Inhibition of haspin; conditions: concentration not given here; summary of the method: as §1
[15] = target: Inhibitor of nuclear factor kappa-B kinase subunit beta (Homo sapiens) (UniProt O14920); experiment: Inhibition of IKK-beta; conditions: concentration not given here; summary of the method: as §1
[16] = target: Tyrosine-protein kinase JAK3 (Homo sapiens) (UniProt P52333); experiment: Inhibition of JAK3; conditions: concentration not given here; summary of the method: as §1
[17] = target: LIM domain kinase 1 (Homo sapiens) (UniProt P53667); experiment: Inhibition of LIMK1; conditions: concentration not given here; summary of the method: as §1
[18] = target: Dual specificity mitogen-activated protein kinase kinase 1 (Homo sapiens) (UniProt Q02750); experiment: Inhibition of MEK1; conditions: concentration not given here; summary of the method: as §1
[19] = target: Phosphatidylinositol 4,5-bisphosphate 3-kinase catalytic subunit beta isoform (Homo sapiens) (UniProt P42338); experiment: Inhibition of PI3Kbeta; conditions: concentration not given here; summary of the method: as §1
[20] = target: Serine/threonine-protein kinase pim-1 (Homo sapiens) (UniProt P11309); experiment: Inhibition of PIM1; conditions: concentration not given here; summary of the method: as §1
[21] = target: RAC-alpha serine/threonine-protein kinase (Homo sapiens) (UniProt P31749); experiment: Inhibition of PKBalpha; conditions: concentration not given here; summary of the method: as §1
[22] = target: Proto-oncogene tyrosine-protein kinase receptor Ret (Homo sapiens) (UniProt P07949); experiment: Inhibition of Ret; conditions: concentration not given here; summary of the method: as §1
[23] = target: Angiopoietin-1 receptor (Homo sapiens) (UniProt Q02763); experiment: Inhibition of Tie2; conditions: concentration not given here; summary of the method: as §1
[24] = Half life in rat at 2.5 mg/kg, iv; format: ADME, organism-based; design: dose 2.5 mg/kg, route intravenous; conditions: in vivo
[25] = Clearance in rat at 2.5 mg/kg, iv and 5 mg/kg, po; format: ADME, organism-based; conditions: in vivo
[26] = Volume of distribution at steady state in rat at 2.5 mg/kg, iv and 5 mg/kg, po; format: ADME, organism-based; conditions: in vivo, read-out: Vdss
[27] = Tmax in rat at 5 mg/kg, po; format: ADME, organism-based; design: dose 5 mg/kg, route oral; conditions: in vivo
Rattus norvegicus = experiment: Cmax in rat at 5 mg/kg, po; format: ADME, organism-based; design: dose 5 mg/kg, route oral; conditions: in vivo
[28] = Oral bioavailability in rat at 5 mg/kg, po; format: ADME, organism-based; conditions: in vivo
[29] = target: 3-phosphoinositide-dependent protein kinase 1 (Homo sapiens) (UniProt O15530); experiment: Inhibition of PDK1; conditions: concentration not given here

- IC50 [1]: 0.05 µM
- IC50 [2]: 0.15 µM
- IC50 [3]: > 10 µM
- IC50 [4]: 0.5 µM
- IC50 (HCT-116; Homo sapiens, HCT-116): 0.08 µM
- inhibition [5]: 96%
- inhibition [6]: < 40%
- inhibition [7]: < 40%
- inhibition [8]: < 40%
- inhibition [9]: < 40%
- inhibition [10]: < 40%
- inhibition [11]: < 40%
- inhibition [12]: < 40%
- inhibition [13]: < 40%
- inhibition [14]: < 40%
- inhibition [15]: < 40%
- inhibition [16]: < 40%
- inhibition [17]: < 40%
- inhibition [18]: < 40%
- inhibition [19]: < 40%
- inhibition [20]: < 40%
- inhibition [21]: < 40%
- inhibition [22]: < 40%
- inhibition [23]: < 40%
- half-life [24]: 2.7 h
- clearance [25]: 0.63 L/h/kg
- Vd [26]: 2.4 L/kg
- Tmax [27]: 6 h
- Cmax normalised (Rattus norvegicus): 0.25 µM/mg/kg
- bioavailability [28]: > 30%
- inhibition [29]: < 40%
SMILES: Cn1cnc(-c2cc3nccc(Oc4ccc(NC(=O)c5cnn(-c6ccccc6)c5C(F)(F)F)cc4F)c3s2)c1

- IC50 [3]: 5.3 µM
SMILES: COCCNC(=O)c1ccc(-c2cc3nccc(Oc4ccc(NC(=O)c5cnn(-c6ccccc6)c5C(F)(F)F)cc4F)c3s2)nc1

- IC50 [3]: 1 µM
SMILES: CN(C)[C@H]1CCN(C(=O)c2ccc(-c3cc4nccc(Oc5ccc(NC(=O)c6cnn(-c7ccccc7)c6C(F)(F)F)cc5F)c4s3)cc2)C1

- IC50 [3]: 3 µM
SMILES: Cn1cnc(-c2cc3nccc(Oc4ccc(NC(=O)c5cnn(C(C)(C)C)c5C(F)(F)F)cc4F)c3s2)c1

- IC50 [3]: 1.4 µM
SMILES: CN(C)C(=O)c1ccc(-c2cc3nccc(Oc4ccc(NC(=O)c5cnn(-c6ccccc6)c5C(F)(F)F)cc4F)c3s2)cc1

- IC50 [3]: 2 µM
SMILES: Cc1c(C(=O)Nc2ccc(Oc3ccnc4cc(-c5cn(C)cn5)sc34)c(F)c2)cnn1-c1ccccc1

- IC50 [3]: > 2 µM
SMILES: COc1cc2nccc(Oc3ccc(NC(=O)c4cnn(-c5ccccc5)c4C(F)(F)F)cc3F)c2cc1OC

- IC50 [3]: 1.4 µM
SMILES: Cn1cnc(-c2cc3nccc(Oc4ccc(NC(=O)c5cnn(-c6ccccc6)c5)cc4F)c3s2)c1

- IC50 [3]: 0.7 µM
SMILES: CN(C)CCN(C)C(=O)c1ccc(-c2cc3nccc(Oc4ccc(NC(=O)c5cnn(-c6ccccc6)c5C(F)(F)F)cc4F)c3s2)cc1

- IC50 [3]: 1.4 µM
SMILES: CC(=O)N1CC=C(c2cc3nccc(Oc4ccc(NC(=O)c5cnn(-c6ccccc6)c5C(F)(F)F)cc4F)c3s2)CC1

- IC50 [1]: > 10 µM
- IC50 [2]: > 15 µM
- IC50 [3]: > 20 µM
SMILES: CNC(=O)c1cc(Oc2ccc(NC(=O)c3cnn(-c4ccccc4)c3C(F)(F)F)cc2F)ccn1

- IC50 [1]: > 1 µM
- IC50 [2]: 0.06 µM
- IC50 [3]: 0.7 µM
SMILES: Cn1cnc(-c2cc3nccc(Oc4ccc(NC(=O)c5cnn(C)c5C(F)(F)F)cc4F)c3s2)c1

- IC50 [3]: 2.5 µM
SMILES: COC[C@H](C)N(Cc1ccc(-c2cc3nccc(Oc4ccc(NC(=O)c5cnn(-c6ccccc6)c5C(F)(F)F)cc4F)c3s2)cc1)C(C)=O

- IC50 [3]: 2.5 µM
SMILES: CN(C)C(=O)c1ccc(-c2cc3nccc(Oc4ccc(NC(=O)c5cnn(-c6ccccc6)c5C(F)(F)F)cc4F)c3s2)nc1

- IC50 [3]: 1.9 µM
SMILES: CCCc1c(C(=O)Nc2ccc(Oc3ccnc4cc(-c5cn(C)cn5)sc34)c(F)c2)cnn1-c1ccccc1

- IC50 [3]: 0.01 µM
- IC50 (HCT-116; hct-116): Not Active
SMILES: Cn1cnc(-c2cc3nccc(Oc4ccc(NC(=O)N5CCN(c6ccccc6)C5=O)cc4F)c3s2)c1

- IC50 [3]: 1.4 µM
SMILES: Cn1ccnc1-c1cc2nccc(Oc3ccc(NC(=O)c4cnn(-c5ccccc5)c4C(F)(F)F)cc3F)c2s1

- IC50 [3]: 1.1 µM
SMILES: CS(=O)(=O)CCNCc1ccc(-c2cc3nccc(Oc4ccc(NC(=O)c5cnn(-c6ccccc6)c5C(F)(F)F)cc4F)c3s2)cc1

- IC50 [1]: > 1 µM
- IC50 [2]: 0.18 µM
- IC50 [3]: 0.8 µM
SMILES: Cn1cnc(-c2cc3nccc(Oc4ccc(NC(=O)c5cnn(-c6ccccc6)c5N)cc4F)c3s2)c1
